A selection: hits, their analogues and other compounds. The true share with any hit is near 9%.
M1 agonist: activates the M1 muscarinic receptor | CHO-M1 cells, Fluo-4 calcium fluorescence, agonist mode; hits give high values | B-score at 10 µM | 64,000 tested, 3% active | AID 626;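 active = fluorescence rise, raw or as B-score row- and column-corrected plate score, outside the 99.7% band of its plate's samples, either direction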
M1 antagonist: blocks the rat M1 muscarinic receptor response to acetylcholine; P08482; CHO-M1 cells, Fluo-4 calcium, ACh EC80 antagonist mode; hits give low values; B-score at 10 µM; 64,000 tested, 3.4% active; AID 628;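 active = calcium fluorescence response, raw or row-and-column corrected B-score, differing from the plate sample mean either way at a set confidence level, mostly lower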
AP ELISA ortho: orthogonal test for alternative complement pathway inhibitors. Human serum alternative complement pathway, LPS-coated ELISA, C3 deposition; tested in compound mixtures. 62,000 tested, 0.08% active. inhibition, % at 5 µM. AID 1235;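 active = inhibition above 30% in each of the two pooled mixtures holding the compound, so the lower value exceeds 30%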;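 also: 0% = serum in Mg-EGTA without compound and 100% = EDTA serum blank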
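Assay system: Human serum alternative complement pathway, C3 deposition on LPS-coated wells | Incubation: 1 h serum-compound exposure at 37 °C | Doses: 5 µM per compound in ten-compound mixtures | Read-out: Percent inhibition | Technique: ELISA with HRP anti-human C3 antibody, TMB substrate, absorbance 450 nm | Replication: Two pool placements per compound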
D1 mod: allosteric modulators of human D1 dopamine receptor; B-score at 10 µM; HEK293 D1, CRE-luciferase, dopamine EC30 potentiation; actives deviate in either direction; P21728; 58,000 tested, 5.9% active;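 active = luminescence count or its row- and column-corrected plate score outside the 99.7% band of the plate's sample wells, on either side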
Target sequence (P21728 whole entry, looked up): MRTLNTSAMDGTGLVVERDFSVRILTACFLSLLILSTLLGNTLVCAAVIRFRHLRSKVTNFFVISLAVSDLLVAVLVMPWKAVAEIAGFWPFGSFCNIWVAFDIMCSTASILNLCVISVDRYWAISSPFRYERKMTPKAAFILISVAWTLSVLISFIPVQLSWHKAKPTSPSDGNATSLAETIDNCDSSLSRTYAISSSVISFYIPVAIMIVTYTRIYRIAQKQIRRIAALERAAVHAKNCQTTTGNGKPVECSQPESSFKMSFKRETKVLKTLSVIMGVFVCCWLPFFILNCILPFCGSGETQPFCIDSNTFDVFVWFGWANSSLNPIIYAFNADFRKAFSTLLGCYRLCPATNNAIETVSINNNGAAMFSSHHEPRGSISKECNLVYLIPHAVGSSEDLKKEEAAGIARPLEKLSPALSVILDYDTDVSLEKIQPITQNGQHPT
mHtt clearance: compounds clearing mutant huntingtin protein | HeLa Exon1htt(103Q)mCFP, aggregate imaging; zero = plate's median compound well | 47,000 tested, 0.42% active | inhibition, % at 1.5 µM | AID 853;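 active = inhibition of aggregate fluorescence above about 70%, also judged a hit by eye on the cell image, limit read from the data, passing the limit was not always enough; inconclusive = no rule stated for this call; inactive = not judged a hit on image review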;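 also: cells exposed to compound for three days before fixation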
D1 PAM confirm: confirmation of human D1 dopamine receptor allosteric modulators | HEK293 D1 CRE-luciferase, dopamine EC30 potentiation; hits give high values | shares compounds with D1 mod | 2,200 tested, 88% active | luminescence at 10 µM;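 active = luminescence in either of two replicates above the same-plate mean plus 3 SD of the low-dose dopamine control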
D1 no dopamine: D1 (human) signaling in absence of dopamine; shares compounds with D1 mod; HEK293 D1 CRE-luciferase, luminescence, no dopamine; hits give high values; luminescence at 10 µM; 1,900 tested, 0.8% active; in the data active = luminescence above about 3900
Isoprot counter: isoproterenol response counter-screen activity for D1 modulators; shares compounds with D1 mod; HEK293 D1 CRE-luciferase, isoproterenol EC30 counter-screen; calls only at 10 µM; 2,200 tested, 63% active;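 active = luminescence in either replicate above plate mean of wells with a partly effective reference agonist dose plus 3 SD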;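 also: isoproterenol raises cAMP through native beta-adrenoceptor Gs so signal bypasses D1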
* marks the source's active call; other numbers are inactive results; i = inactive; u = inconclusive; x = no result shown; + = active, no number.

SMILES	M1 agonist	M1 antagonist	AP ELISA ortho	D1 mod	mHtt clearance	D1 PAM confirm	D1 no dopamine	Isoprot counter
CNc1nc(NC)nc(-n2c(C(F)(F)F)nc3ccccc32)n1	1.3	0.1	-7	8*	u	18112*	1496	+
CCOC(=O)c1[nH]c2cc(OC)c(OC)cc2c1NC(=O)CN(C)C1CCCCC1	0.7	0.33	10	4.3*	0	10140*	1444	+
Cc1ccc(/C=c2\sc3nc(-c4ccccc4Br)nn3c2=O)o1	-2.4	-0.48	7	0.55	-95	x	x	x
CCN(C(=O)c1coc(=O)c2ccccc12)c1cc(OC)ccc1OC	x	x	9	0.37	-1	x	x	x
COc1ccc(NC(=O)CN(c2ccc(C(C)C)cc2)S(=O)(=O)c2c(C)noc2C)cc1OC	-0.23	-0.0066	5	3*	35	4788	1104	i
CCC(=O)Nc1nc(N)n(-c2ccccc2)n1	x	x	x	x	43	x	x	x
CCOC(=O)c1sc(-c2ccccc2)cc1N	0.15	-0.61	3	6.1*	22	12680*	1780	i
CC(=O)OC(C(=O)NC1CCCCC1)c1ccc(C#N)cc1 (centres undefined)	-0.018	0.27	18	-0.13	-4	x	x	x
COc1cc2c(cc1OC)CN(C(=O)CSc1n[nH]c(N)n1)CC2	0.59	-0.31	9	13*	-6	16292*	1488	+
c1ccc(OCc2nnc3sc(-c4cccs4)nn23)cc1	-0.22	-0.036	29	6.4*	x	15144*	1772	+
O=C(COC(=O)CCC(=O)Nc1nccs1)NCc1ccco1	-0.0097	0.54	13	0.45	-27	x	x	x
Cc1ccc(-c2cc(C(F)F)nc(NCc3cccnc3)n2)cc1	-0.46	0.64	10	13*	x	16464*	x	+
CCN(CC)S(=O)(=O)c1cccc(-c2nnc(SCCOc3ccccc3)o2)c1	-0.47	-0.45	-7	14*	-23	5768	1568	i
CCCCn1nnnc1NCc1cccc(OC)c1OC	-0.063	-0.36	18	-0.78	-42	x	x	x
COC(=O)C1CCN(S(=O)(=O)c2c(C)n(C)c(=O)n(C)c2=O)CC1	1.5	0.98	17	1.4*	14	7080	1560	i
COc1ccc(C2C(C#N)=C(N)Oc3n[nH]c(-c4ccccn4)c32)c(OC)c1OC (centres undefined)	-0.76	0.53	14	11*	-49	17692*	1644	+
CCC(C)Nc1nc2c(c(=O)[nH]c(=O)n2C)n1CCC(C)C (centres undefined)	0.46	1	-8	17*	-45	18228*	1632	+
Cc1ccc2nc3ccc(N4CCCC4)nn3c(=O)c2c1	-0.03	-1	18	0.27	33	x	x	x
CN1CCc2c(sc3c2c(=O)n(-c2ccccc2)c2nnc(SCc4ccccc4F)n32)C1	-0.27	-0.026	22	0.17	x	x	x	x
Cc1ccc(Nc2nc(N)nc(CSc3nnc(-c4ccncc4)o3)n2)cc1	-0.28	0	2	-0.07	54	x	x	x
CN(C)c1ccc(-c2ccccc2)nn1	-0.31	-0.63	0	x	x	x	x	x
CCCCCOc1ccc(NS(C)(=O)=O)cc1	0.36	-0.27	-5	-0.54	-3	x	x	x
CC1(C)Cc2c(C#N)c(N)sc(=S)c2CO1	-0.36	-0.25	13	9.1*	x	17212*	1388	+
CCn1cc(C2=NOC(C(=O)Nc3ccc4c(c3)OCO4)C2)c(C)n1 (centres undefined)	-1.7	1.2	11	6.6*	x	8608*	1720	+
Cc1cccc(CCNS(=O)(=O)c2cnc[nH]2)c1	0.031	-0.25	-2	4.4*	x	5408	1484	i
SMILES	M1 agonist	M1 antagonist	AP ELISA ortho	D1 mod	mHtt clearance	D1 PAM confirm	D1 no dopamine	Isoprot counter
COc1ccc(C(C)=O)cc1CSc1nnc(-c2ccccc2O)n1-c1ccccc1	x	x	x	x	10	x	x	x
COc1ccc(C2CNC(=O)C2)cc1OC1CCCC1 (centres undefined)	-0.41	-0.24	21	45*	x	20880*	x	+
COc1ccc(NS(=O)(=O)c2ccc3c(c2)CCC(=O)N3)c(OC)c1	-0.32	-0.43	8	-0.79	13	x	x	x
O=C(CSc1ncn[nH]1)N1CCN(S(=O)(=O)c2ccccc2)CC1	x	x	x	x	-9	x	x	x
COc1ccc(OCCN2CCN(C3CC(=O)N(CCC(C)C)C3=O)CC2)cc1 (centres undefined)	-0.24	-1.6	7	0.32	-7	x	x	x
CSCC[C@H](NC(=O)OC(C)(C)C)c1nnc(SCC(=O)Nc2ccc(C)cc2C)o1	0.69	-0.034	8	x	x	x	x	x
O=C(O)c1[nH]c2ccc(Cl)cc2c1CC(=O)N1CCN(C(=O)c2ccco2)CC1	-0.6	-1.2	-6	-0.028	x	x	x	x
COc1ccc(/C=N/n2c(SC)nnc2-c2ccccc2)cc1C	-0.19	-0.081	-14	16*	x	23520*	1680	+
CCOC(=O)N1CCN(C(=O)CCC(=O)N2CCOc3ccc(C)cc32)CC1	-0.85	1.1	6	1.5	-169	x	x	x
c1ccc(-c2nn3nnnc3c3ccccc23)cc1	0.36	-0.054	8	12*	x	13348*	1552	+
COc1cc2c(cc1OC)C(C)N(C(=O)c1cc3ccccc3o1)CC2 (centres undefined)	-0.61	-0.23	14	15*	x	16968*	1740	+
COc1ncnc2sc(-c3ccccc3)cc12	-0.0058	-0.0016	-3	2.8*	x	10684*	1684	+
COc1cc2c(cc1OC)-c1cc(OCc3cccnc3)nc(=O)n1CC2	0.15	-2.4	15	19*	x	25704*	2128	+
COc1ccc(/C=N/n2c(SC)nnc2-c2ccccc2)c(OC)c1OC	1.3	0.035	12	0.38	x	x	x	x
CC1CCCC(C)N1C(=O)CSc1nnnn1-c1cccc2c1CCCC2 (centres undefined)	x	x	x	x	6	x	x	x
COC(=O)C1=C(NC(=O)c2cccc(C)c2)CCS1	x	x	7	x	x	x	x	x
CC(C)=CCCC(C)CN1CCC(O)CC1 (centres undefined)	-0.32	0.12	7	-0.0011	-1	x	x	x
COc1ccc(Cc2nn3c(-c4cc(OC)c(OC)c(OC)c4)nnc3s2)cc1	1.3	0.027	29	4.7*	x	8960*	1520	+
O=C(NCc1ccco1)c1cnn2c(C(F)F)cc(-c3ccccc3)nc12	-1.1	-1	12	5.2*	-56	7604*	1664	+
COc1cc(CN(C(=O)c2ccco2)c2ccc(C)cc2)ccc1O	-0.47	-0.69	4	9.5*	-39	13744*	1484	+
N#C/C(=C1/CCCCCN1)c1nc2ccccc2s1	-0.0075	0.33	4	6.2*	-60	8248*	1304	+
